Rin1-Abl PPI inh: blocks binding of human Rin1 to Abl; P00519+Q13671; inhibition, % at 7.35 µM; TR-FRET Rin1/Abl binding, biochemical; AID 588664; actives 0.4% (n = 360,000); in the data active = inhibition above about 5%, passing the limit was not always enough
MBD2 inh: inhibitors of human MBD2 binding to methylated oligonucleotide; Q9UBB5; inhibition, % at 4.4 µM; TR-FRET; AID 686964; actives 0.31% (n = 370,000); in the data active = inhibition above about 13%
LEDGF integ inh: blocks HIV-1 LEDGF/p75-dependent DNA integration; TR-FRET IN-LEDGF/p75 DNA integration, Eu/Cy5; inhibition, % at 3.7 µM; actives 0.64% (n = 370,000); AID 743269;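 active = inhibition above the screen-wide mean plus 3 SD, cut at about 13% in these data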;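 also: signal is the Cy5 over europium emission ratio at 671 and 618 nm; 0% = plate median of compound wells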
TDP2 absorb: blocks human TDP2 phosphodiesterase activity; O95551; recombinant TDP2, T5PNP hydrolysis, p-nitrophenol absorbance 415 nm; inhibition, % at 12.8 µM; actives 0.34% (n = 370,000);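 active = inhibition above the mean of all tested compounds plus 3 SD, set per campaign, cut at about 25% in these data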;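 also: 0% = DMSO with enzyme and 100% = buffer with substrate but no TDP2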
Target sequence (O95551 whole entry, looked up): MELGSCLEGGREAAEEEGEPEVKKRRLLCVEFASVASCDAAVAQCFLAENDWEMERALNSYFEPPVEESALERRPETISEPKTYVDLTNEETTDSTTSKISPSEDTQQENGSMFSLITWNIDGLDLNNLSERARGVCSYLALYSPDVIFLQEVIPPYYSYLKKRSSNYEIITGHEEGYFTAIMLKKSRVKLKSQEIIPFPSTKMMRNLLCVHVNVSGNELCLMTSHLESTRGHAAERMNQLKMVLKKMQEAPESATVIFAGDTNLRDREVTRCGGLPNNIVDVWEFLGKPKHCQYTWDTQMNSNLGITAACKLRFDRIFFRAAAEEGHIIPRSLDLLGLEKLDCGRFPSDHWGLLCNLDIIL
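System – recombinant human TDP2 · Quantity – TDP2 enzyme at 120 nM final · Doses – single concentration, 12.8 µM nominal, with 1% DMSO · Incubation – 2 h at 37 °C · Measured by – epi absorbance of p-nitrophenol freed from T5PNP by hydrolysis · Read-out – % inhibition relative to enzyme-containing and enzyme-free wells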
UHRF1 binding: human UHRF1 methylated DNA binding inhibitors; Q96T88; UHRF1 binding to methylated oligo, TR-FRET; inhibition, % at 4.4 µM; actives 0.75% (n = 370,000); in the data active = inhibition above about 21%;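 also: UHRF1 SRA domain binding a hemimethylated CpG hairpin DNA probe; 0% = median of test compound wells and 100% = reference inhibitor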
Starred values were filed as active, the others as inactive; / = no result shown. Rows were chosen to be rich in hits. Some 1.9% of all compounds tested hit in one or more screens of this group.

SMILES	Rin1-Abl PPI inh	MBD2 inh	LEDGF integ inh	TDP2 absorb	UHRF1 binding
CCCC/C=C1/[C@@H](CC)N(Cc2ccc(OC)cc2OC)C2=N[C@@H](c3ccccc3)CC(=O)N21	/	-9	4	-18	2
CC(C)OCCCNC(=S)NNC(=O)C(c1ccccc1)c1ccccc1	-1	2	-3	1	22*
Cn1cc(Cl)c(-c2n[nH]c(=S)n2-c2ccccc2)n1	-9	-2	-2	2	2
COCCNC(=O)C(c1ccc(F)cc1)N(CCOC)C(=O)CCC(=O)Nc1nccs1 (configuration not stated)	-4	4	2	9	15
CC(=O)C1=CCC(c2ccc(Cl)cc2)N(S(=O)(=O)c2ccccc2C)C1 (configuration not stated)	1	7	-1	4	0
CN(CCc1ccccc1)C(=O)c1cccc(NC(=O)Cc2cccc(NC(=O)C3CCN(C(=O)C4CC4)CC3)c2)c1	0	0	0	-5	96*
CC1(C(=O)Nc2ccc(Cl)c(Cl)c2)CCN1C(=O)C1CCCCC1 (configuration not stated)	-2	0	2	-15	22*
COc1ccc(Cc2nnc(SCC(=O)NC3CCCC3)o2)cc1	2	1	1	7	45*
CCCN(C(=O)CSc1nnnn1C)C1CCS(=O)(=O)C1 (configuration not stated)	-1	3	3	-1	22*
CCOc1cccc(-c2nnc3n2N=C(c2ccc(OC)cc2)CS3)c1	/	-2	0	1	0
C#CCNC(=O)C[C@H]1C[C@@]2(C(=O)OC)C(=C[C@H](C(C)C)O[C@@H]2C2CC2)N(Cc2ccc(Cl)cc2Cl)C1=O	/	-3	2	-5	1
CC(C)OC(=O)CSc1nc2ccccc2s1	-3	10	3	4	23*
CC(=O)CCS(=O)(=O)c1ccc(NC(C)=O)cc1	3	-1	-2	-12	3
CCOC(=O)CN1C(=O)N2C[C@H]3CON(C)[C@H]3C[C@H]2c2ccccc21	1	-4	6	0	47*
CCc1noc(C)c1C(=O)NCCN1C(=O)S/C(=C\c2ccccc2F)C1=O	-2	-8	6	-9	-2
CCOC(=O)c1ccc(-c2ccc3ncnc(NCc4csc(C)n4)c3c2)o1	-5	0	-3	8	-3
O=C(O)C1CCN(C(=O)c2cccc3ccccc23)CC1	1	-5	-1	4	30*
CCCC[C@H]1C2CC(OC(=O)Nc3ccc(Cl)cc3)C(C2)[C@H]2CCCCN21 (some centres not stated)	/	-3	-6	3	0
Cc1ccc(-c2cc(C(=O)NCc3ccco3)c3ccccc3n2)o1	3	5	15*	12	8
c1ccc(-c2noc(C3CCC3)n2)nc1	1	11	1	10	25*
COc1ccc(-c2nc3c(c(SCC(=O)Nc4cccc(O)c4)n2)Cc2c(CO)cnc(C)c2O3)cc1	0	1	14*	-10	-1
CCOc1ccc2ccccc2c1/C=N/NC(=O)CNC(=O)Cc1ccccc1	-1	2	-1	-15	23*
COC(=O)CC1OCC=C2CN3CCC45C6=CC(=O)C(=O)C([N+](=O)[O-])=C6NC4C1C2CC35 (configuration not stated)	6	16*	-3	68*	20
Cc1cc(C(=O)OCC(=O)NC2CC2)ccc1[N+](=O)[O-]	0	4	-2	7	80*
COCCn1c(=S)[nH]c2sc3c(c2c1=O)CCC(C)C3 (configuration not stated)	1	-1	1	3	-1
SMILES	Rin1-Abl PPI inh	MBD2 inh	LEDGF integ inh	TDP2 absorb	UHRF1 binding
Cc1n[nH]c(C)c1CCNC(=O)C1CCC(=O)N(CCc2cccc(F)c2)C1 (configuration not stated)	3	3	-2	-4	22*
CCCCn1nnnc1C1(C)CCC(=O)N1CCCN1CCOCC1 (configuration not stated)	/	8	-2	6	22*
COCCNC(=O)C(c1ccc(F)cc1)N(C(=O)CCC(=O)Nc1nccs1)c1ccc(C)cc1 (configuration not stated)	3	-1	4	-11	21*
NC(=O)CSc1nnc(-c2ccc(S(=O)(=O)N3CCCCC3)cc2)n1-c1ccccc1	1	4	-1	0	40*
Nc1c(/C=C2/C=CC(=O)C(O)=C2)c(=O)nc2sc(CC(=O)N3CCCC3)nn12	1	-3	8	0	9
COc1ccc(NC(=S)Nc2ccccc2)cc1	-1	-2	1	3	0
CCCCCCCCN1C(=O)N2Cc3ccccc3C2CS1(=O)=O (configuration not stated)	/	2	-1	0	-1

Compound activity from PubChem.
